From ChEMBL document CHEMBL1157729, “Structure-activity relationship and mechanism of action studies of manzamine analogues for the control of neuroinflammation and cerebral infections” (J Med Chem, 2010)

Experiments:
Plasmodium berghei [1] = test: Antiplasmodial activity in Plasmodium berghei NK65 infected in Swiss Webster mice (Mus musculus) assessed as survivability at 1.1 mg/kg, perorally administered 1 day after infection for 3 days measured after 28 days post infection; assay type: functional; conditions: route oral
Summary of the method: (§1)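 Male Swiss Webster mice (18-20 g), at least 5 per group, inoculated i.p. with 2×10^7 P. berghei NK-65-parasitized red cells from a donor mouse. Oral dosing (100 μl, in SSV or 0.01 M HCl dilutions) from day one post-infection on a 3-day schedule (modified Peters test). Giemsa-stained tail-blood smears read from day 5 to day 28. Cure means no parasitemia through day 28.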

[2] = Antineuroinflammatory activity in LPS-stimulated rat neonatal microglia assessed as inhibition of PMA-induced superoxide anion production preincubated 15 mins prior to PMA challenge measured after 70 mins; assay type: functional, cell-based
[3] = Antineuroinflammatory activity in LPS-stimulated rat neonatal microglia assessed as inhibition of PMA-induced TXB2 production preincubated 15 mins prior to PMA challenge measured after 70 mins; assay type: functional, cell-based
Plasmodium berghei [4] = test: Antiplasmodial activity against Plasmodium berghei NK65 infected in Swiss Webster mice (Mus musculus) assessed as inhibition of parasitaemia at 3.3 mg/kg, perorally administered 1 day after infection for 3 days measured after 5 days post infection; assay type: functional; conditions: route oral
Summary of the method: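 Male Swiss Webster mice (18-20 g, ≥5/group) inoculated i.p. with 2×10^7 P. berghei NK-65 parasitized RBC; oral dosing (100 μl, SSV or dilute HCl vehicle) once daily for 3 days from day 1; Giemsa-stained tail blood smears days 5–28; inhibition is % decrease versus untreated controls on day 5.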

Plasmodium berghei [5] = test: Antiplasmodial activity against Plasmodium berghei NK65 infected in Swiss Webster mice (Mus musculus) assessed as average parasitaemia at 10 mg/kg, perorally administered 1 day after infection for 3 days measured after 7 days post infection; assay type: functional; conditions: route oral
Plasmodium berghei [6] = test: Antiplasmodial activity against Plasmodium berghei NK65 infected in Swiss Webster mice (Mus musculus) assessed as average parasitaemia at 10 mg/kg, perorally administered 1 day after infection for 3 days measured after 10 days post infection; assay type: functional; conditions: route oral
Plasmodium berghei [7] = test: Antiplasmodial activity against Plasmodium berghei NK65 infected in Swiss Webster mice (Mus musculus) assessed as survivability at 10 mg/kg, perorally administered 1 day after infection for 3 days measured after 28 days post infection; assay type: functional; conditions: route oral
Plasmodium berghei [8] = test: Antiplasmodial activity against Plasmodium berghei NK65 infected in Swiss Webster mice (Mus musculus) assessed as parasitaemia cure at 1.1 mg/kg, perorally administered 1 day after infection for 3 days measured after 28 days post infection; assay type: functional; conditions: route oral; summary of the method: as §1
Plasmodium berghei [9] = test: Antiplasmodial activity against Plasmodium berghei NK65 infected in Swiss Webster mice (Mus musculus) assessed as parasitaemia cure at 3.3 mg/kg, perorally administered 1 day after infection for 3 days measured after 28 days post infection; assay type: functional; conditions: route oral
Summary of the method: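 Male Swiss Webster mice (18-20 g), at least 5 per group, inoculated i.p. with 2×10^7 P. berghei NK-65 parasitized red cells from a donor mouse. Oral dosing (100 μl, in SSV or dilute HCl) from day one after infection, three-day modified Peters suppressive schedule. Giemsa-stained tail blood smears from day 5 through day 28. Inhibition is % parasitemia drop on day 5 versus untreated controls. Cure means no parasitemia through day 28.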

Plasmodium berghei [10] = test: Antiplasmodial activity against Plasmodium berghei NK65 infected in Swiss Webster mice (Mus musculus) assessed as parasitaemia cure at 10 mg/kg, perorally administered 1 day after infection for 3 days measured after 28 days post infection; assay type: functional; conditions: route oral; summary of the method: as §1
Plasmodium berghei [11] = test: Antiplasmodial activity against Plasmodium berghei NK65 infected in Swiss Webster mice (Mus musculus) assessed as inhibition of parasitaemia at 100 mg/kg, perorally administered 1 day after infection measured after 5 days post infection; assay type: functional; conditions: route oral
Summary of the method: (§2)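 Male Swiss Webster mice (18-20 g, ≥5/group) inoculated i.p. with 2×10^7 P. berghei NK-65 parasitized RBC, given a single oral dose (100 μl, SSV or dilute HCl vehicle); parasitemia by Giemsa-stained tail blood smears days 5–28; activity as % decrease versus untreated controls on day 5.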

Plasmodium berghei [12] = test: Antiplasmodial activity against Plasmodium berghei NK65 infected in Swiss Webster mice (Mus musculus) assessed as average parasitaemia at 50 mg/kg, perorally administered as single dose measured after 5 days of inoculation; assay type: functional; conditions: NK65, 120 h, route oral; summary of the method: as §2
Plasmodium berghei [13] = test: Antiplasmodial activity against Plasmodium berghei NK65 infected in Swiss Webster mice (Mus musculus) at 3.3 mg/kg, po; assay type: functional; summary of the method: as §1
Plasmodium berghei [14] = test: Antiplasmodial activity against Plasmodium berghei NK65 infected in Swiss Webster mice (Mus musculus) assessed as average parasitaemia at 50 mg/kg, perorally administered 1 day after infection measured after 7 days post infection; assay type: functional; conditions: route oral; summary of the method: as §2
Plasmodium berghei [15] = test: Antiplasmodial activity against Plasmodium berghei NK65 infected in Swiss Webster mice (Mus musculus) assessed as average parasitaemia at 50 mg/kg, perorally administered 1 day after infection measured after 10 days post infection; assay type: functional; conditions: route oral
Plasmodium berghei [16] = test: Antiplasmodial activity against Plasmodium berghei NK65 infected in Swiss Webster mice (Mus musculus) assessed as average parasitaemia at 100 mg/kg, perorally administered 1 day after infection measured after 10 days post infection; assay type: functional; conditions: route oral
Plasmodium berghei [17] = test: Antiplasmodial activity against Plasmodium berghei NK65 infected in Swiss Webster mice (Mus musculus) assessed as average parasitaemia at 50 mg/kg, perorally administered 1 day after infection measured after 14 days post infection; assay type: functional; conditions: route oral; summary of the method: as §2
Plasmodium berghei [18] = test: Antiplasmodial activity against Plasmodium berghei NK65 infected in Swiss Webster mice (Mus musculus) assessed as average parasitaemia at 50 mg/kg, perorally administered 1 day after infection measured after 21 days post infection; assay type: functional; conditions: route oral; summary of the method: as §2
Plasmodium berghei [19] = test: Antiplasmodial activity against Plasmodium berghei NK65 infected in Swiss Webster mice (Mus musculus) assessed as average parasitaemia at 100 mg/kg, perorally administered 1 day after infection measured after 21 days post infection; assay type: functional; conditions: route oral; summary of the method: as §2
Plasmodium berghei [20] = test: Antiplasmodial activity against Plasmodium berghei NK65 infected in Swiss Webster mice (Mus musculus) assessed as average parasitaemia at 50 mg/kg, perorally administered 1 day after infection measured after 28 days post infection; assay type: functional; conditions: route oral; summary of the method: as §2
Plasmodium yoelii = test: Antiplasmodial activity against Plasmodium yoelii infected in perorally dosed mice (Mus musculus); assay type: functional; conditions: po
Plasmodium berghei [21] = test: Antiplasmodial activity against Plasmodium berghei infected in mice (Mus musculus) at 5 mg/kg, subcutaneously administered 1 day post infection for 3 days; assay type: functional; conditions: route subcutaneous
Mus musculus [22] = species on record: Mus musculus; test: Toxicity in Plasmodium berghei NK65 infected Swiss Webster mice (Mus musculus) assessed as weight loss after 5 days post infection; assay type: organism-based; conditions: in vivo, 120 h
Mus musculus [23] = test: Toxicity in Plasmodium berghei NK65 infected Swiss Webster mice (Mus musculus) assessed as weight loss at 200 mg/kg, perorally; assay type: organism-based; design: dose 200 mg/kg, route oral; conditions: in vivo, po
Summary of the method: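 P. berghei NK-65 infection in male Swiss Webster mice (18-20 g; 2×10^7 parasitized erythrocytes i.p.; ≥5 per group). A single oral dose of 100 μl, diluted in SSV or 0.01 M HCl, then observation for toxicity signs and body weight. Parasitemia read from Giemsa-stained tail smears from day 5 through day 28. Mice free of parasitemia through day 28 counted as cured.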

HeLa [24] = test: Cell cycle arrest in human HeLa cells assessed as increase in S phase accumulation at 10 uM after 24 hrs by FACS analysis; assay type: functional
HeLa [25] = test: Cell cycle arrest in human HeLa cells assessed as decrease in G2/M phase accumulation at 20 uM after 24 hrs by FACS analysis; assay type: functional; design: scale not given: the % may be the effect or the level left

Q: Which results are given for O[C@]12C=C(c3nccc4c3[nH]c3ccccc34)[C@@H]3CCN(CCCC/C=C\CC1)C[C@@]31C[C@@H]3/C=C\CCCCN3[C@H]12 [MANZAMINE A]?
A: inhibition in vivo at 1.1 mg/kg (Plasmodium berghei [1]): 50%; IC50 [2]: 100 nM; IC50 [3]: < 100 nM; inhibition in vivo at 3.3 mg/kg (Plasmodium berghei [4]): 88%; inhibition in vivo at 10 mg/kg (Plasmodium berghei [5]): 0.2%; inhibition in vivo at 10 mg/kg (Plasmodium berghei [6]): 0.4%; inhibition in vivo at 10 mg/kg (Plasmodium berghei [7]): 100%; inhibition in vivo at 1.1 mg/kg (Plasmodium berghei [8]): 0%; inhibition in vivo at 3.3 mg/kg (Plasmodium berghei [9]): 25%; inhibition in vivo at 10 mg/kg (Plasmodium berghei [10]): 75%; inhibition in vivo at 100 mg/kg (Plasmodium berghei [11]): 100%; inhibition in vivo at 50 mg/kg (Plasmodium berghei [12]): 0%; inhibition in vivo at 3.3 mg/kg (Plasmodium berghei [13]): > 30%; inhibition in vivo at 50 mg/kg (Plasmodium berghei [14]): 0%; inhibition in vivo at 50 mg/kg (Plasmodium berghei [15]): 0%; inhibition in vivo at 100 mg/kg (Plasmodium berghei [16]): 0%; inhibition in vivo at 50 mg/kg (Plasmodium berghei [17]): 1%; inhibition in vivo at 50 mg/kg (Plasmodium berghei [18]): 5.2%; inhibition in vivo at 100 mg/kg (Plasmodium berghei [19]): 0%; inhibition in vivo at 50 mg/kg (Plasmodium berghei [20]): 6.25%; ED50 (Plasmodium yoelii): 0.57 mg/kg; ED90 (Plasmodium yoelii): 1.7 mg/kg; Activity (Plasmodium berghei [21]): 19.7 days; Activity (Mus musculus [22]): Non-toxic; Activity (Mus musculus [23]): Toxic; Activity (HeLa [24]): 59.1%; Activity (HeLa [25]): 11.8%
